Test results published in ChEMBL document CHEMBL1121927, “Adriamycin analogues. Novel anomeric ribofuranoside analogues of daunorubicin” (1982).
pIC50: −log10 of the molar value.

Legend:
CCRF-CEM = assay: Inhibitory activity of compound against CCRF-CEM cells,a lymphoblastic leukemic of human origin propagated in suspension culture.; assay type: functional; details: read-out: ID50 (the source's name)
Nucleic Acid = assay: Compound was tested for the extent of DNA binding in calf thymus at pH 7 TRIS buffer.; assay type: nucleic-acid assay; details: Bos taurus
Outline: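 Spectral shift method with calf thymus DNA in Tris buffer, pH 7.0, at a drug/DNA molar ratio of 0.1. Binding extent is taken as the ratio of the absorbance of the drug–DNA mixture to that of drug alone at 480 nm.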

L1210 [1] = assay: Increase in life span of treated animals relative to untreated controls expressed in murine L1210 leukemia at a dose of 90 mg/kg x4 after ip injection.; assay type: functional; details: Mus musculus, route intraperitoneal
Outline: (§1)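 Mice implanted ip with 10⁵ L1210 leukemia cells on day 0. Treatment given ip once daily on days 1-4. Read-out is % ILS, the increase in life span of treated animals relative to untreated controls.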

L1210 [2] = assay: Increase in life span of treated animals relative to untreated controls expressed in murine L1210 leukemia at a dose of 45 mg/kg x4 after ip injection.; assay type: functional; details: Mus musculus, route intraperitoneal; outline: as §1
L1210 [3] = assay: Increase in life span of treated animals relative to untreated controls expressed in murine L1210 leukemia at a dose of 4 mg/kg x4 after ip injection.; assay type: functional; details: Mus musculus, route intraperitoneal; outline: as §1
L1210 [4] = assay: Increase in life span of treated animals relative to untreated controls expressed in murine L1210 leukemia at a dose of 50 mg/kg x4 after ip injection; curative; assay type: functional, organism-based; design: dose 50 mg/kg; details: Mus musculus
L1210 [5] = assay: Increase in life span of treated animals relative to untreated controls expressed in murine L1210 leukemia at a dose of 70 mg/kg x4 after ip injection.; assay type: functional; details: Mus musculus, route intraperitoneal; outline: as §1
L1210 [6] = assay: Increase in life span of treated animals relative to untreated controls expressed in murine L1210 leukemia at a dose of 15 mg/kg x4 after ip injection.; assay type: functional; details: Mus musculus, route intraperitoneal; outline: as §1
L1210 [7] = assay: Increase in life span of treated animals relative to untreated controls expressed in murine L1210 leukemia at a dose of 50.6 mg/kg x4 after ip injection.; assay type: functional; details: Mus musculus, route intraperitoneal; outline: as §1

Structure (SMILES)	pIC50 (CCRF-CEM)	Extent of DNA binding (Nucleic Acid)	further results
COc1cccc2c1C(=O)c1c(O)c3c(c(O)c1C2=O)C[C@@](O)(C(C)=O)C[C@@H]3O[C@@H]1O[C@H](CO)[C@@H](O)[C@H](O)[C@H]1N	5.52	0.82	ILS at 90 mg/kg (L1210 [1]): 60%
COc1cccc2c1C(=O)c1c(O)c3c(c(O)c1C2=O)C[C@@](O)(C(C)=O)C[C@@H]3O[C@H]1O[C@H](C)[C@@H](NC(=O)C(F)(F)F)[C@H]1O	6.05	–	ILS at 45 mg/kg (L1210 [2]): 55%
COc1cccc2c1C(=O)c1c(O)c3c(c(O)c1C2=O)C[C@@](O)(C(=O)CO)C[C@@H]3O[C@H]1C[C@H](N)[C@H](O)[C@H](C)O1 [DOXORUBICIN]	7.18	0.62	ILS at 4 mg/kg (L1210 [3]): 66%
CCCCC(=O)OCC(=O)[C@]1(O)Cc2c(O)c3c(c(O)c2[C@@H](OC2CC(NC(=O)C(F)(F)F)C(O)C(C)O2)C1)C(=O)c1c(OC)cccc1C3=O (some centres undefined)	6.62	0.96	ILS (L1210 [4]): Curative
COc1cccc2c1C(=O)c1c(O)c3c(c(O)c1C2=O)C[C@@](O)(C(C)=O)C[C@@H]3O[C@@H]1O[C@H](C)[C@@H](NC(=O)C(F)(F)F)[C@H]1O	5.97	–	ILS at 70 mg/kg (L1210 [5]): 66%
COc1cccc2c1C(=O)c1c(O)c3c(c(O)c1C2=O)C[C@@](O)(C(C)=O)C[C@@H]3O[C@H]1O[C@H](C)[C@@H](N)[C@H]1O	6.55	0.8	ILS at 15 mg/kg (L1210 [6]): 22%
COc1cccc2c1C(=O)c1c(O)c3c(c(O)c1C2=O)C[C@@](O)(C(C)=O)C[C@@H]3O[C@@H]1O[C@H](C)[C@@H](N)[C@H]1O	6.68	0.86	ILS at 50.6 mg/kg (L1210 [7]): 55%
